Laboratory results published in ChEMBL document CHEMBL5678815 (Clin Cancer Res, 2017).
Active and inactive are the calls of the source. No cut-off for these calls is given here.

Assays:
[1] = In vivo inhibition of BCR signaling in female […] mouse assessed as B-cell function at 25 mg/kg, po administered for 24 hrs and measured after stimulation with anti-IgM for 18 h by flow cytometry analysis relative to control; type: functional, Splenocyte; parameters: scale not given: the % may be the effect or the level left
Outline: (§1)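 Female C57BL/6 mice (5/group) received vehicle or 25 mg/kg drug by oral gavage at time zero, with spleens taken at time points from 3 to 24 h. Splenocytes were stimulated ex vivo with goat anti-mouse IgM at 10μg/mL for 18 h at 37°C in 5% CO2, then Fc-blocked and stained for CD19 plus CD69, CD86 or phospho-S6(S235/236), with 7-AAD to exclude dead cells. Read-out was flow cytometry on >5,000 gated CD19+ cells, compared with vehicle.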

[2] = system: Splenocyte; assay: In vivo inhibition of BCR signaling in female […] mouse assessed as change in phospho-S6 expression at 25 mg/kg, po administered and measured after stimulation with anti-IgM for 18 h by flow cytometry analysis; type: functional, organism-based; outline: as §1
[3] = system: Splenocyte; assay: In vivo inhibition of BCR signaling in female […] mouse assessed as CD69 expression at 2.9 mg/kg, po administered and measured after stimulation with anti-IgM for 18 h by flow cytometry analysis; type: functional, organism-based
Outline: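 Female C57BL/6 mice (5/group/dose) were gavaged orally with vehicle or drug at 0.1–30 mg/kg, and spleens were harvested after 3 h. Splenocytes were stimulated with anti-IgM at 10μg/mL for 18 h at 37°C in 5% CO2, then Fc-blocked and stained for CD19 and CD69, with 7-AAD marking dead cells. CD69 on CD19+ B-cells was read by flow cytometry, acquiring >5,000 gated CD19+ cells.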

[4] = system: Splenocyte; assay: In vivo inhibition of BCR signaling in female […] mouse assessed as change in CD86 expression at 25 mg/kg, po administered and measured after stimulation with anti-IgM for 18 h by flow cytometry analysis; type: functional, organism-based; outline: as §1

C=CC(=O)N1CCC[C@@H](n2nc(-c3ccc(Oc4ccccc4)cc3)c3c(N)ncnc32)C1 [IBRUTINIB]
Activity [1]: ~70%
Activity [2]: Active
Activity [3]: Active
Activity [4]: Active
